# NR2E3 ag-1: agonists of human NR2E3 nuclear receptor; 0.35% of 360,000 active; AID 602229; inhibition of corepressor binding, % at 3.98 µM; CHO-S Gal4-NCOR/VP16-NR2E3 two-hybrid, luciferase;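 active = inhibition above the mean of all tested compounds plus 3 SD, cut at about 70% in these data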;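 also: 0% = DMSO with NR2E3 transfected cells and 100% = cells lacking NR2E3 construct; higher means lower luciferase signal from less NR2E3 corepressor binding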
# Target sequence (Q9Y5X4 whole entry, looked up, the tested form may be a part): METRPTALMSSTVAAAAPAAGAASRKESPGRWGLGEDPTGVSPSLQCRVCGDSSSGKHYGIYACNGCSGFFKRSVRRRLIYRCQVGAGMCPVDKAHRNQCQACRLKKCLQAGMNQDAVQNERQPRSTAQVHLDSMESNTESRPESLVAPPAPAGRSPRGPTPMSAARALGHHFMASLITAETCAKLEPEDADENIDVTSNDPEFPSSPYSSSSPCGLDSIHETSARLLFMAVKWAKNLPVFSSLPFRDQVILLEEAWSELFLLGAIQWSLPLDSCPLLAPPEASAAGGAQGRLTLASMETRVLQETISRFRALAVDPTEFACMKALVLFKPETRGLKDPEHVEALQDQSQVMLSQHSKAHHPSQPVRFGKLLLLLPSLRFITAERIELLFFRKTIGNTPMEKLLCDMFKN
# NR2E3 ag-2: NR2E3 (human) agonism; GST-NR2E3/biotin-RetCOR TR-FRET, 1536-well; inhibition of corepressor binding, % at 4.78 µM; 0.12% of 320,000 active;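 active = percent inhibition above the cutoff of mean plus 3 SD of all tested compounds, set per screening campaign, cut at about 20% in these data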;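 also: 0% = DMSO wells and 100% = biotin wells as full block of FRET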
#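 Test system – NR2E3–RetCOR corepressor complex · Quantity – NR2E3 fusion 1.35 nM · Buffer or medium – Tris pH 7.5 · Incubation – Compound–protein incubation for 5 h at 4 °C · Technique – TR-FRET, Eu(K)-anti-GST donor, streptavidin-D2 acceptor, ex 340, em 617/671 nm · Evaluation – percent inhibition of 671/617 nm emission ratio versus biotin and DMSO controls · Plate – 1536-well format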
# EP2 mod: modulates human prostaglandin E2 receptor EP2 signaling; induction, % at 25 µM; 0.83% of 260,000 active; P43116; EP2-expressing cells, cAMP HTRF FRET, PGE2 co-stimulation;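 active = compounds whose cAMP rise, as percent of the full-agonist control response, exceeds 60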;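 also: rat C6 glioma line stably carrying human EP2 under a CMV promoter; the protocol text gives 20 µM as final concentration; 100% = response of wells given 1 µM PGE2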
# JMJD2C inh: inhibitors of human GASC-1 (JMJD2C) demethylase | 0.069% of 330,000 active | AID 2099 | Q9H3R0 | GST-JMJD2C(1-420) H3K9me3 demethylation, DELFIA europium | inhibition, % at 2.35 µM;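 active = more than half of a compound's replicate wells show inhibition beyond 50%, single wells judged on their own value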;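 also: signal counts dimethyl H3K9 product captured on neutravidin plate; 0% = median of DMSO wells and 100% = 0.3 times that DMSO median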
# Furin inhibitor: inhibitors of human furin | P09958 | purified furin, fluorogenic substrate cleavage | inhibition, % at 20 µM or 30 µM | 0.061% of 220,000 active | AID 463115; in the data active = inhibition above about 25%
# EP2 antag: blocks the human prostaglandin E2 receptor EP2. P43116. C6 glioma cells expressing human EP2, cAMP TR-FRET; cells stimulated with saturating PGE2. inhibition, % at 25 µM. 0.52% of 260,000 active. AID 1422;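 active = percent inhibition above 40 after rounding to a whole number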;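 also: rat C6 glioma host cells with rolipram phosphodiesterase inhibitor present; the protocol text gives 20 µM as final concentration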
# EP2 confirm: EP2 receptor cAMP induction, counter-screens negative | shares compounds with EP2 mod | C6 glioma EP2 cells, cAMP HTRF induction; plus low (about EC15) PGE2 agonist | calls only at 20 µM (by protocol) | 47% of 1,300 active | AID 1080;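 active = cAMP induction above 50% in the main assay while under 30% in all four parallel counter assays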;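 also: rat C6 glioma cells stably expressing human EP2 receptor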
# * hit, by the source's call; i = inactive; x = no result shown; + = active, no number. Most compounds without a hit are left out; they make up all but 1.3% or so of the library.
SMILES,NR2E3 ag-1,NR2E3 ag-2,EP2 mod,JMJD2C inh,Furin inhibitor,EP2 antag,EP2 confirm
CCOC(=O)c1c(NC(=O)COC(=O)Cn2c(C)nc3ccccc32)sc2c1CCCC2,-33,-1,55,5,0,9,+
CC1CCN(C(C)C(=O)Nc2ccccc2-c2ccccc2)CC1 (stereo unspecified),-9,-2,82*,93,-17,3,+
Cc1nc(NCc2ccc(S(N)(=O)=O)cc2)c2c(C)c(C)sc2n1,-27,-1,x,-10,x,x,x
NC(N)=Nc1nc(CSCC/C(N)=N/S(N)(=O)=O)cs1,-16,2,10,15,-10,12,i
CC(C)(C)N(Cc1ccccc1)C(=O)c1ccc(Br)o1,-43,2,63*,11,-18,5,i
COc1ccc(C2=Nn3c(nnc3-c3ccccc3)SC2)cc1OC,-1,-5,70*,6,-11,2,i
O=C(O)CSc1cc(-c2ccccc2)nc2ccccc12,x,x,67*,x,x,12,i
COC(=O)c1sccc1NC(=O)c1cccc(OC)c1,-33,1,67*,-4,-20,14,i
CN(C)CCNC(=O)C(=O)Nc1cc2c3c(c1)CCC(=O)N3CCC2,6,1,x,-2,x,x,x
CCOC(=O)c1c(NC(=O)COC)sc(C(C)=O)c1C,1,9,30,-3,-17,9,x
Cc1cc(N2CCCCC2)nc(NCc2ccccc2)n1,45,-2,-38,2,-17,32,x
CC(SCc1ccccc1)C(=O)Nc1ccc(F)cc1 (stereo unspecified),-7,-1,-32,-6,-6,6,x
CCOCCCNc1c(C)c(C)nc2cc(-c3cccs3)nn12,x,x,-17,x,x,8,x
CCCCOP(=O)(OCCCC)C(Nc1ccccc1)c1ccc2c(c1)OCO2 (stereo unspecified),-4,2,70*,-2,-16,6,i
CCS(=O)(=O)N1CCCC(c2nc3c(nnn3Cc3cc(C)ccc3C)c(=O)[nH]2)C1 (stereo unspecified),x,x,-17,x,x,8,x
O=C(CNCc1ccccc1Cl)Nc1ccccc1N1CCCCC1,-14,-2,75*,x,-22,2,+
CS(=O)(=O)c1ccc(-n2nnc3ccccc32)c([N+](=O)[O-])c1,-29,0,x,-9,x,x,x
Cc1cc(N/N=C/c2cccc(Cl)c2)nc(NCc2ccccc2)n1,-38,-1,-6,-10,-5,5,x
Cc1ccc(O)c(N=Cc2cc(Cc3ccccc3)cc([N+](=O)[O-])c2O)c1,-14,x,69*,-10,-14,6,i
CCc1ccc2nc(-c3cccc(C)c3)nc(SCC(=O)NCC3CCCO3)c2c1 (stereo unspecified),9,0,86*,6,3,11,i
CCCn1c(O)c(CN2CCN(C)CC2)c(C)c(C#N)c1=O,x,x,-23,x,x,15,x
CCc1ccc(OCC(=O)c2c(O)c3ccccc3oc2=O)cc1,-31,3,-35,-1,-13,6,x
CN(c1ccccc1)c1nc(N2CCCC2)nc(-n2ccnc2)n1,5,3,82*,19,-15,13,+
CNc1nc(NCc2cccc(OC)c2)c2sccc2n1,13,x,x,x,x,x,x
CCn1c2ccccc2c2cc(/C=N/n3c(C)nnc3C)ccc21,5,0,94*,-17,-13,8,+
O=C(Nc1ccccc1N1CCCCC1)c1ccccc1F,9,-1,61*,-12,-20,7,+
Cc1cc(NC(=O)c2cc(-c3ccncc3)nc3c(C)cccc23)no1,-65,3,65*,-3,-13,12,i
Cc1ccccc1N=C1SCC(=O)N1Cc1ccccc1,-21,-1,67*,-3,-18,12,+

# Screens (PubChem)
